# From ChEMBL document CHEMBL1155175, “Salicylidene acylhydrazides that affect type III protein secretion in Salmonella enterica serovar typhimurium” (Antimicrob Agents Chemother, 2007)
# Activity calls are given as the source filed them. The rule behind the calls is not given here.
# What was measured:
# Salmonella typhimurium [1] = assay: Antibacterial activity against Salmonella enterica serovar Typhimurium TT16729 assessed as decrease in spvA-lacZ expression at 40 uM; assay type: functional, organism-based; settings: Salmonella enterica subsp. enterica serovar Typhimurium
# Salmonella typhimurium [2] = assay: Antibacterial activity against Salmonella enterica serovar Typhimurium 14028 assessed as reduction in sseJ-HA fusion protein secretion in hexadecane extracted fraction at 20 and 40 uM by immunoblotting; assay type: functional, organism-based; settings: Salmonella enterica subsp. enterica serovar Typhimurium
# How it was run: (§1)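 Strain 14028 grown overnight in low-pH minimal medium MM5.8 (SPI2-inducing) with compound or DMSO control; whole cells, hexadecane-extractable fraction and cell-free supernatant separated, volumes normalized by OD600, supernatant proteins TCA-precipitated; SseJ-HA detected by immunoblot on 12% SDS-PAGE with anti-HA monoclonal antibody (1:1,000) and chemiluminescence.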
# Salmonella typhimurium [3] = assay: Antibacterial activity against Salmonella enterica serovar Typhimurium TT16729 expressing SPI1 effector protein assessed as increase in beta-lactamase activity in cytosolic fraction at 20 uM by immunoblotting; assay type: functional, organism-based; settings: Salmonella enterica subsp. enterica serovar Typhimurium
# How it was run: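 TT16729 carrying pAUN-1 (SipB–β-lactamase fusion) grown to invasiveness in kanamycin LB, then 2 h in DMEM with kanamycin, L-glutamine and HEPES; compound 20 µM in all steps, DMSO control. Cells lysed (freeze-thaw, lysozyme 1 mg/ml 1 h 4°C, sonication), 5,000 x g clearing, then 50,000 x g 1 h. Cytosolic fraction assayed by nitrocefin (50 µg/ml, PBS) cleavage at A486, per min per OD600 or µg protein.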
# Salmonella typhimurium [4] = assay: Antibacterial activity against Salmonella enterica serovar Typhimurium TT16729 assessed as inhibition of SPI1 protein secretion T3SS-mediated invasion in MDCK cells at 20 uM; assay type: functional, organism-based; settings: Salmonella enterica subsp. enterica serovar Typhimurium
# How it was run: (§2)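 Bacteria grown in LB (overnight, then 1:10 subculture 3 h, 37°C, closed tubes) with compound at 20 µM or DMSO, then seeded on MDCK cells in HEPES-DMEM, MOI 10:1. Gentamicin 50 µg/ml for 45 min; cells lysed at 2 h with 0.5% deoxycholate; invasion = CFU at 2 h / CFU seeded, as percentage of input.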
# Salmonella typhimurium [5] = assay: Antibacterial activity against Salmonella enterica serovar Typhimurium 14028 in mouse RAW264.7 cells assessed as reduction of intracellular bacterial replication at 40 uM after 16 hrs; assay type: functional, organism-based; settings: Salmonella enterica subsp. enterica serovar Typhimurium
# How it was run: (§3)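 RAW264.7 cells in RPMI/10% FBS infected at MOI 10:1 with LB-agar-grown, mouse-serum-opsonized bacteria; gentamicin 50 µg/ml for 45 min, then 10 µg/ml. Compound added to killing and maintenance media from 1 h postinfection onward. Hypotonic lysis at 2 and 16 h; growth yield = CFU 16 h / CFU 2 h.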
# Salmonella typhimurium [6] = assay: Antibacterial activity against Salmonella enterica serovar Typhimurium 14028 assessed as increase in sseJ-HA fusion protein secretion in bacterial cell containing fraction at 20 and 40 uM by immunoblotting; assay type: functional, organism-based; settings: Salmonella enterica subsp. enterica serovar Typhimurium; how it was run: as §1
# Salmonella typhimurium [7] = assay: Antibacterial activity against Salmonella enterica serovar Typhimurium TT16729 at 20 uM to 40 uM; assay type: functional, organism-based; settings: Salmonella enterica subsp. enterica serovar Typhimurium
# Salmonella typhimurium [8] = assay: Antibacterial activity against Salmonella enterica serovar Typhimurium TT16729 in mouse RAW264.7 cells assessed as reduction of intracellular bacterial replication at 40 uM after 16 hrs; assay type: functional, organism-based; settings: Salmonella enterica subsp. enterica serovar Typhimurium; how it was run: as §3
# Salmonella typhimurium [9] = assay: Antibacterial activity against Salmonella enterica serovar Typhimurium TT16729 assessed as decrease in transcription of lacZ-sipC at 40 uM; assay type: functional, organism-based; settings: Salmonella enterica subsp. enterica serovar Typhimurium
# Salmonella typhimurium [10] = assay: Antibacterial activity against Salmonella enterica serovar Typhimurium TT16729 assessed as decrease in transcription of lacZ-hilA at 40 uM; assay type: functional, organism-based; settings: Salmonella enterica subsp. enterica serovar Typhimurium
# Salmonella typhimurium [11] = assay: Antibacterial activity against Salmonella enterica serovar Typhimurium TT16729 assessed as decrease in transcription of lacZ-prgH at 40 uM; assay type: functional, organism-based; settings: Salmonella enterica subsp. enterica serovar Typhimurium
# Salmonella typhimurium [12] = assay: Antibacterial activity against Salmonella enterica serovar Typhimurium TT16729 in mouse RAW264.7 cells assessed as increase in nitric oxide level at 40 uM after 16 hrs; assay type: functional, organism-based; settings: Salmonella enterica subsp. enterica serovar Typhimurium
# How it was run: (§4)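 Opsonized bacteria infect RAW264.7 macrophages (MOI 10:1, gentamicin protection); compound or DMSO present in media from 1 h postinfection. Nitrite accumulated in culture medium at 16 h postinfection measured with Griess reagent (OD525), converted to µM against sodium nitrite standards.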
# RAW264.7 = assay: Effect on nitric oxide production in mouse RAW264.7 cells; assay type: functional, cell-based
# Salmonella typhimurium [13] = assay: Antibacterial activity against Salmonella enterica serovar Typhimurium 14028 assessed as inhibition of sseJ-HA fusion protein secretion by immunoblotting; settings: Salmonella enterica subsp. enterica serovar Typhimurium
# Salmonella typhimurium [14] = assay: Antibacterial activity against Salmonella enterica serovar Typhimurium 14028 in mouse RAW264.7 cells assessed as increase in nitric oxide level at 40 uM after 16 hrs; assay type: functional, organism-based; settings: Salmonella enterica subsp. enterica serovar Typhimurium; how it was run: as §4
# Salmonella typhimurium [15] = assay: Antibacterial activity against Salmonella enterica serovar Typhimurium TT16729 motility assessed as reduction of swimming zone on soft agar plates at 40 uM; assay type: functional, Salmonella enterica subsp. enterica serovar Typhimurium
# How it was run: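 Swimming motility on soft agar (tryptone 10 g/liter, NaCl 5 g/liter, 0.3% agar) prepared 1 day ahead, compound at 40 µM final; 20 µl overnight culture inoculated into agar; zone diameter read after 8 h at 37°C.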
# MDCK = assay: Cytotoxicity against MDCK cells at 20 uM to 40 uM; assay type: cell-based, Canis lupus familiaris; settings: dog
# Salmonella typhimurium [16] = assay: Inhibition of Salmonella enterica serovar Typhimurium TT16729 invasion in MDCK cells at 20 uM by gentamycin protection assay; assay type: functional, organism-based; settings: Salmonella enterica subsp. enterica serovar Typhimurium; how it was run: as §2
# Salmonella typhimurium [17] = assay: Antibacterial activity against Salmonella enterica serovar Typhimurium TT16729 expressing SPI1 effector protein assessed as localization of SipB-beta-lactamase fusion protein in osmotic shock sample at 20 uM by immunoblotting; assay type: functional, organism-based; settings: Salmonella enterica subsp. enterica serovar Typhimurium
# Salmonella typhimurium [18] = assay: Antibacterial activity against Salmonella enterica serovar Typhimurium TT16729 assessed as reduction in expression of bacterial cell bound flagellin at 40 uM by SDS-PAGE; assay type: functional, organism-based; settings: Salmonella enterica subsp. enterica serovar Typhimurium
# How it was run: (§5)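 Bacteria grown 16–18 h in LB with compound (40 or 80 µM) or DMSO; flagellin released by 150 mM NaCl/10 mM HCl for 5 min at room temperature, bacteria removed by centrifugation, supernatant proteins TCA-precipitated and run on 9% SDS-PAGE; loading normalized by OD600.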
# Salmonella typhimurium [19] = assay: Antibacterial activity against Salmonella enterica serovar Typhimurium TT16729 assessed as reduction in expression of bacterial cell bound flagellin at 80 uM by SDS-PAGE; assay type: functional, organism-based; settings: Salmonella enterica subsp. enterica serovar Typhimurium; how it was run: as §5
# Salmonella typhimurium [20] = assay: Antibacterial activity against Salmonella enterica serovar Typhimurium TT16729 in mouse RAW264.7 cells assessed as increase in intracellular bacterial replication at 40 uM after 16 hrs; assay type: functional, organism-based; settings: Salmonella enterica subsp. enterica serovar Typhimurium; how it was run: as §3
# Salmonella typhimurium [21] = assay: Antibacterial activity against Salmonella enterica serovar Typhimurium TT16729 infected mouse RAW264.7 cells assessed as increase in nitric oxide level at 40 uM after 16 hrs in presence of tetracyclin; assay type: functional, organism-based; settings: Salmonella enterica subsp. enterica serovar Typhimurium
# How it was run: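 RAW264.7 cells infected with opsonized strain TT16729 (MOI 10:1, gentamicin protection), compound in medium from 1 h postinfection; bacterial protein synthesis blocked with tetracycline at 2 h postinfection. Medium nitrite measured at 16 h by Griess reagent (OD525) against sodium nitrite standards.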
# Salmonella typhimurium [22] = assay: Antibacterial activity against Salmonella enterica serovar Typhimurium 14028 in mouse RAW264.7 cells assessed as reduction of nitric oxide level at 40 uM after 16 hrs; assay type: functional, organism-based; settings: Salmonella enterica subsp. enterica serovar Typhimurium; how it was run: as §4
SMILES,Activity (Salmonella typhimurium [4]),Activity (Salmonella typhimurium [7]),Activity (Salmonella typhimurium [15]) [cm],Activity (MDCK),Activity (Salmonella typhimurium [16]),other results
O=C(N/N=C/c1cc(Br)cc(Br)c1O)c1cccnc1,Active,inactive,2.7,Non-toxic,Active,Activity (Salmonella typhimurium [1]): Active; Activity (Salmonella typhimurium [2]): Active; Activity (Salmonella typhimurium [3]): Active; Activity (Salmonella typhimurium [5]): Active; Activity (Salmonella typhimurium [6]): inactive; Activity (Salmonella typhimurium [8]): Active; Activity (Salmonella typhimurium [9]): Active; Activity (Salmonella typhimurium [10]): Active; Activity (Salmonella typhimurium [11]): Active; Activity (Salmonella typhimurium [12]): Active; Activity (RAW264.7): inactive; Activity (Salmonella typhimurium [13]): Active; Activity (Salmonella typhimurium [14]): Active; Activity (Salmonella typhimurium [17]): inactive
NC(=O)C(=O)N/N=C/c1cc(Br)ccc1O,Active,inactive,1.7,Non-toxic,Active,Activity (Salmonella typhimurium [18]): Active; Activity (Salmonella typhimurium [19]): Active
O=C(N/N=C/c1c(O)ccc2ccccc12)c1ccc(Cl)cc1,Active,inactive,3.1,Non-toxic,Active,Activity (Salmonella typhimurium [20]): Active; Activity (Salmonella typhimurium [2]): Active; Activity (Salmonella typhimurium [6]): inactive; Activity (Salmonella typhimurium [21]): Active; Activity (Salmonella typhimurium [22]): Active; Activity (RAW264.7): inactive; Activity (Salmonella typhimurium [13]): Active
O=C(N/N=C/c1ccc(O)c(O)c1O)c1ccco1,Active,inactive,2.9,Non-toxic,Active,
O=C(N/N=C/c1cc(Cl)cc(Cl)c1O)c1ccccc1,Active,inactive,2.7,Non-toxic,Active,
O=C(N/N=C/c1ccc(O)c(O)c1O)c1ccccc1,Active,inactive,3.3,Non-toxic,Active,
O=C(N/N=C/c1cc(Br)cc(Br)c1O)c1ccc([N+](=O)[O-])cc1,Active,inactive,2.9,Non-toxic,Active,
O=C(N/N=C/c1cc(Br)ccc1O)c1cccnc1,Active,inactive,2.4,Non-toxic,Active,Activity (Salmonella typhimurium [18]): Active
CCOc1cccc(/C=N/NC(=O)C(N)=O)c1O,Active,inactive,2.7,Non-toxic,Active,Activity (Salmonella typhimurium [19]): inactive
